Assay results reported in ChEMBL document CHEMBL1146598, “Synthesis and structure-activity relationship of mannose-based peptidomimetics selectively blocking integrin alpha4beta7 binding to mucosal addressin cell adhesion molecule-1” (J Med Chem, 2003).

How the values were obtained:
[1] = biological target: Integrin beta-1 (Homo sapiens, UniProt P05556); experiment: Inhibition of alpha4-beta1 interaction to vascular cell adhesion molecule-1 (VCAM-1) was determined; assay type: functional
Procedure, shortened: (§1)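 Jurkat cells (α4β1+, α4β7−) are Hoechst H33342-labelled (6 µg/mL), then preincubated with compound 10 min at 37 °C at 8 × 10^5 cells/mL. Adhesion runs 30 min at 37 °C to VCAM-IgG (293T transfectant supernatant) captured on donkey anti-human IgG, in RPMI/1% BSA/1 mM Ca2+, Mg2+. Unbound cells are spun off inverted (50 g, 10 min); adhesion is read by fluorescence; IC50 from curves.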

[2] = biological target: Integrin alpha-4/beta-1 (Homo sapiens) (UniProt P05556+P13612); experiment: In vitro inhibition of Jurkat cell (alpha4-beta1) cell adhesion to vascular cell adhesion molecule-1.; assay type: functional, cell-based; procedure, shortened: as §1
[3] = In vitro inhibition of 38-beta7 (alpha4-beta7) cell adhesion to mucosal addressin cell adhesion molecule-1.; assay type: functional
Procedure, shortened: (§2)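 38C13β7 lymphoma cells (α4β7+) labelled with H33342 dye (6 µg/mL), 8 × 10^5 cells/mL in adhesion buffer (Click's RPMI, 1% BSA, 1.0 mM Ca2+/Mg2+). Cells are preincubated with compound 10 min at 37 °C, then adhere 30 min at 37 °C to plates carrying anti-human-IgG-captured MAdCAM-1-IgG from 293T supernatant. Nonadherent cells are removed by inverse centrifugation (50 g, 10 min); readout is fluorimetry; IC50 from curves.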

[4] = biological target: T1, Integrin beta-7 (Homo sapiens, UniProt P13612+P26010); experiment: Inhibition of alpha4-beta7 interaction to mucosal addressin cell adhesion molecule-1 (MAdCAM-1) was determined; assay type: functional; procedure, shortened: as §2
T1 sequence (P26010 whole entry): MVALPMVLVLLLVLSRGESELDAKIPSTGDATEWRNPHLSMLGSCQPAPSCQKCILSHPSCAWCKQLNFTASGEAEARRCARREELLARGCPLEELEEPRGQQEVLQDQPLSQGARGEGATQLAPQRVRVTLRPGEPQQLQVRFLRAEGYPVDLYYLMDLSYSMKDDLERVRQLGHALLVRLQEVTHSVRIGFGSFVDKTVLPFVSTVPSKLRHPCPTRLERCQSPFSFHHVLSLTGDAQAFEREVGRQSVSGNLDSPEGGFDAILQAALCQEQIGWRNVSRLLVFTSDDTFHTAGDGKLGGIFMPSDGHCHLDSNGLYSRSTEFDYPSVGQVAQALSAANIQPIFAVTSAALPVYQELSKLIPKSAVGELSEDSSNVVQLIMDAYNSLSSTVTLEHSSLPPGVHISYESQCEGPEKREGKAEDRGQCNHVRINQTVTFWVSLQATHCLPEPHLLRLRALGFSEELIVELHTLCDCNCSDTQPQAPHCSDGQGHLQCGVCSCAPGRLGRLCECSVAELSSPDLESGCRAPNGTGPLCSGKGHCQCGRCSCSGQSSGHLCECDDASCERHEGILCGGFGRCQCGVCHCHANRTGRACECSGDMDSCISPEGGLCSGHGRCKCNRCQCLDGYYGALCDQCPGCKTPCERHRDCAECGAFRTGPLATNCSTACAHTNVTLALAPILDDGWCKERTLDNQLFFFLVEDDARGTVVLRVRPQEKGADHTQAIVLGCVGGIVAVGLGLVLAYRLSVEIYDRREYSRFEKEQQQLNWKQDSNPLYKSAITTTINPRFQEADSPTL

Sequence of Integrin beta-1 (P05556 whole entry): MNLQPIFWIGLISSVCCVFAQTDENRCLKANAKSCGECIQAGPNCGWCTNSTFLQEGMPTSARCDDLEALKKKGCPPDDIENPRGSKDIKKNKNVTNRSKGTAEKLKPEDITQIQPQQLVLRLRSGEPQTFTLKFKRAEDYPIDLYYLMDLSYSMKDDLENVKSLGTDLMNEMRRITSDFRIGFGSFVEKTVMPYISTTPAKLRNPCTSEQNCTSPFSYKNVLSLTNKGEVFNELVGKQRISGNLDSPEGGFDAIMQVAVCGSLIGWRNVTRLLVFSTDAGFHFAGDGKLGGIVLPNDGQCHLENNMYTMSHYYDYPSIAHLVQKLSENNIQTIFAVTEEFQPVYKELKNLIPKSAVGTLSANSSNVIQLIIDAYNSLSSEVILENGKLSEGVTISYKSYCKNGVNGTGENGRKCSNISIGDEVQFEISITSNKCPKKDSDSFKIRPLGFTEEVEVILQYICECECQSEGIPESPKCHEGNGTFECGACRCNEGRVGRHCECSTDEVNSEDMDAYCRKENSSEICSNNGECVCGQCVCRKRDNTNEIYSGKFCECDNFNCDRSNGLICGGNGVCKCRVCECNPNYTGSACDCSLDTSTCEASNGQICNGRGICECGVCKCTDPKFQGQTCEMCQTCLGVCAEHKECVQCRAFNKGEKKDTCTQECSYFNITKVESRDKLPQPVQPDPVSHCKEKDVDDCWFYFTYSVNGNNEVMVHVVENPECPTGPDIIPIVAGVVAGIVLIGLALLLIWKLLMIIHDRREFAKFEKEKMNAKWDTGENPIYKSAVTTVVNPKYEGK

Row | SMILES | IC50 [1] [µM] | Adhesion [2] [%] | Adhesion [3] [%] | IC50 [4] [µM]
1 | CC[C@H](C)[C@@H]1NC(=O)[C@H](CCC(N)=O)NC(=O)[C@@H](N)CSSC[C@@H](C(=O)O)NC(=O)[C@@H]2CCCN2C(=O)[C@H](CO)NC(=O)[C@H](CC(=O)O)NC1=O | 1440 | – | – | –
2 | CO[C@]12CCCC[C@@]1(OC)OC1[C@H](COCC(C)C)O[C@@H](OCC(=O)O)[C@H](OCc3ccccc3)[C@H]1O2 (stereo in doubt; form 2) [listing 1 of 2 here] | – | 77 | – | –
3 | CC[C@H](C)[C@@H]1NC(=O)[C@@H](CCC(N)=O)NC(=O)[C@H](N)CSSC[C@H](C(=O)O)NC(=O)[C@H]2CCCN2C(=O)[C@H](CO)NC(=O)[C@@H](CC(=O)O)NC1=O | – | 52 | – | –
4 | COC1C(COCC(C)C)O[C@@H](OCC(=O)O)[C@H](OCCO)[C@H]1OC (stereo not given in full) | – | 100 | 100 | –
5 | COC1C(COCC(C)C)O[C@@H](OCC(=O)O)[C@H](OCc2ccccc2)[C@H]1OC (stereo not given in full) | – | 100 | 100 | –
6 | COC1C(COCC(C)C)O[C@@H](OCC(=O)O)C(OCc2ccccc2)[C@H]1OC (stereo not given in full) | – | 86 | 100 | –
7 | CO[C@@]12O[C@@H]3[C@H](OCCO)[C@H](OCC(=O)O)O[C@H](COCC(C)C)[C@H]3O[C@@]1(OC)c1ccccc1-c1ccccc12 | – | 82 | 80 | –
8 | COC1C(CC(C)C)O[C@@H](OCC(=O)O)[C@H](OCc2ccccc2)[C@H]1OC (stereo not given in full) | – | 100 | 100 | –
9 | CO[C@]12CCCC[C@@]1(OC)OC1[C@H](COCC(C)C)O[C@@H](OCC(=O)O)[C@H](OCc3ccccc3)[C@H]1O2 (stereo in doubt; form 2) [listing 2 of 2 here] | – | – | 15 | 420
10 | CO[C@]12CCCC[C@@]1(OC)OC1[C@H](COCC(C)C)O[C@@H](OCC(=O)O)[C@H](OCc3ccccc3)[C@H]1O2 (stereo in doubt; form 1) [listing 1 of 2 here] | – | – | 90 | –
11 | COC12CCCC[C@]1(OC)O[C@H]1C(O2)C(COC(C)C)O[C@@H](OCC(=O)O)[C@@H]1OCc1ccccc1 (stereo in doubt; form 1) [listing 1 of 2 here] | – | 100 | – | –
12 | COC1C(CC(C)C)O[C@@H](OCC(=O)O)C(OCc2ccccc2)[C@H]1OC (stereo not given in full) | – | 100 | 100 | –
13 | COC12CCCC[C@]1(OC)O[C@H]1C(O2)C(COC(C)C)O[C@@H](OCC(=O)O)[C@@H]1OCc1ccccc1 (stereo in doubt; form 1) [listing 2 of 2 here] | – | – | 100 | –
14 | CO[C@]12CCCC[C@@]1(OC)OC1[C@H](COCC(C)C)O[C@@H](OCC(=O)O)[C@H](OCc3ccccc3)[C@H]1O2 (stereo in doubt; form 1) [listing 2 of 2 here] | – | 89 | – | –
15 | COC12CCCC[C@]1(OC)O[C@H]1C(O2)C(COC(C)C)O[C@@H](OCC(=O)O)[C@@H]1OCc1ccccc1 (stereo in doubt; form 2) [listing 1 of 2 here] | – | – | 76 | –
16 | COC1C(CCC(C)C)O[C@@H](OCC(=O)O)[C@H](OCc2ccccc2)[C@H]1OC (stereo not given in full) | – | 97 | 100 | –
17 | COC1C(COC(C)C)O[C@@H](OCC(=O)O)C(OCc2ccccc2)[C@H]1OC (stereo not given in full) | – | 86 | 100 | –
18 | COC1C(COC(C)C)O[C@@H](OCC(=O)O)C(OCCO)[C@H]1OC (stereo not given in full) | – | 100 | 100 | –
19 | CO[C@@]12O[C@H]3[C@H](O[C@@]1(OC)c1ccccc1-c1ccccc12)[C@@H](COCC(C)C)OC(OCC(=O)O)[C@H]3OCCO (stereo not given in full) | – | 81 | 76 | –
20 | COC12CCCC[C@]1(OC)O[C@H]1C(O2)C(COC(C)C)O[C@@H](OCC(=O)O)[C@@H]1OCc1ccccc1 (stereo in doubt; form 2) [listing 2 of 2 here] | – | 100 | – | –
21 | COC1C(COC(C)C)O[C@@H](OCC(=O)O)[C@H](OCCO)[C@H]1OC (stereo not given in full) | – | 98 | 100 | –
22 | CC(C)C[C@H](NC(=O)c1cc2ccccc2cn1)C(=O)N[C@@H](CC(=O)O)C(=O)N[C@H](C(N)=O)[C@@H](C)O | – | 10 | 10 | 280
23 | COC1C(CCC(C)C)O[C@@H](OCC(=O)O)C(OCc2ccccc2)[C@H]1OC (stereo not given in full) | – | 100 | 100 | –
24 | COC1C(COC(C)C)O[C@@H](OCC(=O)O)[C@H](OCc2ccccc2)[C@H]1OC (stereo not given in full) | – | 92 | 100 | –
